Data on 66 compounds can be found in ChEMBL document CHEMBL1159128, “Structure-activity relationship of C5-curcuminoids and synthesis of their molecular probes thereof” (2010).

Some results are limits rather than exact numbers.

One test concerns DLD-1. In words: Cytotoxicity against human DLD1 cells. The class given is functional.
Details: not given
Broadly, the GI50 is the concentration giving 50% growth inhibition. Low values mean more potent growth inhibition, high ones less potent growth inhibition. `COc1ccc(/C=C/C(=O)/C=C/c2ccc(OC)c(OC)c2)cc1OC`: the GI50 is 2 µM.

For the compound `O=C(/C=C/c1ccc2c(c1)OCO2)/C=C/c1ccc2c(c1)OCO2`, the concentration for 50% growth inhibition (GI50) was more than 50 µM.

`COc1cc(/C=C/C(=O)CC(=O)/C=C/c2ccc(O)c(OC)c2)ccc1O` [CURCUMIN] yielded a GI50 of 8 µM.

The test system of the next test is HCT-116. In words: Growth inhibition of human HCT116 cells after 48 hrs by MTS assay. The format is functional. Conditions: HCT-116, 48 h. A digest of the protocol: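 Vehicle controls received 1% DMSO alone. Growth in treated wells was expressed as a percentage of this control and plotted against concentration, and the mean growth-inhibitory concentration (GI50) was read from the curve.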
(In general: Tetrazolium assays rely on reduction of a dye to a coloured formazan, in cell work by metabolically active cells.)
For `COc1cc(/C=C/C(=O)/C=C/c2ccc(O)c(OC)c2)ccc1O`, it took 15 µM to inhibit growth by half (GI50).

`COc1ccc(/C=C/C(=O)/C=C(O)/C=C/c2ccc(OC)c(OC)c2)cc1OC` showed a GI50 of 2 µM.

Turning to `COc1ccc(/C=C/C(=O)/C=C/c2ccc(OC)c(OC)c2)cc1OC`, growth was halved (GI50) at 1.5 µM.

In the case of `COc1ccc(/C=C/C(=O)/C=C/c2ccc(OC)cc2OC)c(OC)c1`, the GI50 is more than 50 µM.

Compound `COc1ccc(/C=C2\CCC/C(=C\c3ccc(OC)c(OC)c3)C2=O)cc1OC` showed a 50% growth inhibitory concentration (GI50) of more than 50 µM.

In the case of `COc1cccc(/C=C/C(=O)/C=C/c2cccc(OC)c2OC)c1OC`, growth was halved (GI50) at 1.3 µM.

Compound `COc1ccccc1/C=C/C(=O)/C=C/c1ccccc1OC` registered a GI50 of 4 µM.

For the compound `COc1cc(/C=C/C(=O)/C=C/c2cc(OC)c(OC)c(OC)c2)cc(OC)c1OC`, growth was halved (GI50) at 0.3 µM.

On to `COc1cc(OC)c(/C=C/C(=O)/C=C/c2c(OC)cc(OC)cc2OC)c(OC)c1`, for which the 50% growth inhibitory concentration (GI50) is 2.3 µM.

`COc1cc(/C=C/C(=O)/C=C/c2cc(OC)c(O)c(OC)c2)cc(OC)c1O`: the concentration for 50% growth inhibition (GI50) amounted to 0.8 µM.

As for `COc1ccc(/C=C/C(=O)/C=C/c2ccc(OC)c(O)c2)cc1O`, the concentration for 50% growth inhibition (GI50) came to 0.8 µM.

`COc1cc(OC)c(OC)cc1/C=C/C(=O)/C=C/c1cc(OC)c(OC)cc1OC` displayed a concentration for 50% growth inhibition (GI50) of 2 µM.

In turn, `COc1cc(/C=C/C(=O)/C=C/c2cc(OC)cc(OC)c2)cc(OC)c1` showed a GI50 of 2 µM.

`COc1ccc(OC)c(/C=C/C(=O)/C=C/c2cc(OC)ccc2OC)c1` displayed a GI50 of 8.1 µM.

Regarding `COc1ccc(/C=C/C(=O)/C=C/c2ccc(OC)cc2)cc1`, the GI50 was 9 µM.

Turning to `COc1cc(/C=C/C(=O)/C=C/c2cccc(OC(c3ccccc3)(c3ccccc3)c3ccccc3)c2)cc(OC)c1OC`, growth was halved (GI50) at 8.5 µM.

For the compound `COc1cc(/C=C/C(=O)/C=C/c2cc(OC)c(OCc3cn(Cc4ccc(OC5CCCCO5)cc4)nn3)c(OC)c2)cc(OC)c1OC` (configuration not stated), halving of growth (GI50) required 0.3 µM.

`COc1cc(/C=C/C(=O)/C=C/c2cc(OC)c(OCc3cn(CCCCCCCCCOC(=O)CCC4=[N+]5C(=Cc6c(C)cc(C)n6[B-]5(F)F)C=C4)nn3)c(OC)c2)cc(OC)c1OC` came in with a 50% growth inhibitory concentration (GI50) of 15 µM.

For `COc1cc(/C=C/C(=O)/C=C/c2cc(OC)c(OCc3cn(CCCCCCCCCO)nn3)c(OC)c2)cc(OC)c1OC`, halving of growth (GI50) required 0.8 µM.

As for `COc1cc(/C=C/C(=O)/C=C/c2cc(OC)c(OCc3cn(CCCCCCCCCCNC(=O)OC(C)(C)C)nn3)c(OC)c2)cc(OC)c1OC`, the concentration for 50% growth inhibition (GI50) came to 0.8 µM.

Consider `COc1cc(/C=C/C(=O)/C=C/c2cc(OC)c(OCc3cn(CCCCCCCCCCOC(=O)CSCc4c(C)n5c(C)c(C)c(=O)n5c4=O)nn3)c(OC)c2)cc(OC)c1OC`, for which the GI50 amounted to 2.6 µM.

Compound `COc1ccc(/C=C/C(=O)c2ccc(OC)c(OC)c2)cc1OC` displayed a GI50 of 7 µM.

For `COc1cc(OC)c(OC)c(OC)c1/C=C/C(=O)/C=C/c1c(OC)cc(OC)c(OC)c1OC`, the GI50 was more than 50 µM.

The compound `COc1cccc(/C=C/C(=O)/C=C/c2cccc(OC)c2)c1` had a 50% growth inhibitory concentration (GI50) of 9.1 µM.

For `COc1ccc(/C=C/C(=O)/C=C/c2cc(OC)c(OC)c(OC)c2)cc1`, the GI50 was determined as 3 µM.

In the case of `COc1cccc(/C=C/C(=O)/C=C/c2cc(OC)c(OC)c(OC)c2)c1`, halving of growth (GI50) required 6.9 µM.

In turn, `COc1cc(/C=C/C(=O)/C=C/c2ccc(OC)c(OC)c2)ccc1O` gave a GI50 of 0.7 µM.

In the case of `COc1cc(/C=C/C(=O)/C=C/c2ccc(OC)c(OC)c2OC)cc(OC)c1OC`, the GI50 stood at 1.9 µM.

The compound `COCOc1ccc(/C=C/C(=O)/C=C/c2ccc(OCOC)c(OCOC)c2)cc1OCOC` showed a concentration for 50% growth inhibition (GI50) of 0.8 µM.

With `COc1ccc(/C=C/C(/C=C/c2ccc(OC)c(OC)c2)=NO)cc1OC`, the GI50 was more than 50 µM.

The compound `CCCSC(CC(=O)/C=C/c1ccc(OC)c(OC)c1)c1ccc(OC)c(OC)c1` (configuration not stated) showed a GI50 of 22 µM.

In the case of `COc1ccc(/C=C/C(=O)CCc2ccc(OC)c(OC)c2)cc1OC`, the 50% growth inhibitory concentration (GI50) is more than 50 µM.

The compound `COc1ccc(CCC(=O)CCc2ccc(OC)c(OC)c2)cc1OC` showed a concentration for 50% growth inhibition (GI50) of more than 50 µM.

As for `COc1cccc(OC)c1/C=C/C(=O)/C=C/c1c(OC)cccc1OC`, halving of growth (GI50) required 9 µM.

For `COc1ccc(/C=C/C(=O)/C=C/c2ccc(OC)c(OC)c2OC)c(OC)c1OC`, the GI50 was 3.5 µM.

`COc1ccc(OC)c(OC)c1/C=C/C(=O)/C=C/c1c(OC)ccc(OC)c1OC`: the GI50 turned out to be 2.3 µM.

For the compound `COc1cc(/C=C/C(=O)/C=C/c2cccc(O)c2)cc(OC)c1OC`, it took 0.9 µM to inhibit growth by half (GI50).

`C=C1CC2CC(C1)/C(=C\c1ccc(OC)c(OC)c1)C(=O)/C2=C/c1ccc(OC)c(OC)c1` displayed a GI50 of more than 50 µM.

`COc1cc(/C=C/C(=O)/C=C/c2cc(OC)c(OCCN=[N+]=[N-])c(OC)c2)cc(OC)c1OC` gave a GI50 of 9.7 µM.

`COCOc1cccc(/C=C/C(=O)/C=C/c2cc(OC)c(OC)c(OC)c2)c1` showed a GI50 of 4 µM.

Compound `CCOC(C)Oc1c(OC)cc(/C=C/C(=O)/C=C/c2cc(OC)c(OC)c(OC)c2)cc1OC` (configuration not stated) returned a GI50 of 1.5 µM.

Compound `C#CCOc1c(OC)cc(/C=C/C(=O)/C=C/c2cc(OC)c(OC)c(OC)c2)cc1OC` yielded a concentration for 50% growth inhibition (GI50) of 1.8 µM.

The compound `C#CCOc1c(OC)cc(/C=C/C(=O)/C=C/c2cc(OC)c(OCC#C)c(OC)c2)cc1OC` yielded a GI50 of 0.3 µM.

With `COc1cc(/C=C/C(=O)/C=C/c2cc(OC)c(OCCN=[N+]=[N-])c(OC)c2)cc(OC)c1OCCN=[N+]=[N-]`, the GI50 came out at 7.6 µM.

Turning to `COc1ccc(/C=C/C(=O)/C=C/c2ccc(OC)c(OC)c2)cc1`, the concentration for 50% growth inhibition (GI50) was 4 µM.

Regarding `COc1cc(/C=C/C(=O)/C=C/c2cccc(OS(=O)(=O)C(F)(F)F)c2)cc(OC)c1OC`, the GI50 is 2.4 µM.

Consider `COc1cc(/C=C/C(=O)/C=C/c2cccc(C#Cc3ccccc3)c2)cc(OC)c1OC`, for which growth was halved (GI50) at 8.1 µM.

As for `CCOC(C)Oc1cccc(/C=C/C(=O)/C=C/c2cc(OC)c(OC)c(OC)c2)c1` (configuration not stated), the 50% growth inhibitory concentration (GI50) was determined as 1.4 µM.

In turn, `COc1cc(/C=C/C(=O)/C=C/c2cccc(Cl)c2)cc(OC)c1OC` registered a concentration for 50% growth inhibition (GI50) of 17 µM.

The compound `COc1cc(/C=C/C(=O)/C=C/c2cc(OC)c(OC)c(OC)c2)cc(OC)c1O` had a GI50 of 0.8 µM.

The compound `COc1cc(/C=C/C(=O)/C=C/c2cc(OC)c(OCC(=O)O)c(OC)c2)cc(OC)c1OC` registered a GI50 of 38 µM.

The compound `COC(=O)COc1c(OC)cc(/C=C/C(=O)/C=C/c2cc(OC)c(OC)c(OC)c2)cc1OC` came in with a GI50 of 7 µM.

For the compound `COc1ccc(/C=C/C(=O)/C=C/c2ccc(OC)c(OC)c2)cc1O`, the concentration for 50% growth inhibition (GI50) came out at 1.5 µM.

With `COCOc1c(OC)cc(/C=C/C(=O)/C=C/c2cc(OC)c(OCOC)c(OC)c2)cc1OC`, the GI50 is 0.3 µM.

As to `CCCCCCCCCCCCCCOc1cccc(/C=C/C(=O)/C=C/c2cc(OC)c(OC)c(OC)c2)c1`, the GI50 is more than 50 µM.

`COc1cc(/C=C/C(=O)/C=C/c2ccccc2)cc(OC)c1OC` came in with a 50% growth inhibitory concentration (GI50) of 4.4 µM.

Compound `C#CCOc1c(OC)cc(/C=C/C(=O)/C=C/c2cc(OC)c(OCOC)c(OC)c2)cc1OC` came in with a GI50 of 2.4 µM.

In the case of `COc1cc(/C=C/C(=O)/C=C/c2cccc(OC(=O)C34CC5CC(CC(C5)C3)C4)c2)cc(OC)c1OC`, it took 7.6 µM to inhibit growth by half (GI50).

Compound `COc1ccc(/C=C/C(=O)/C=C/c2cc(OC)c(OC)c(OC)c2)cc1OC` returned a GI50 of 0.4 µM.

In turn, `COc1cc(/C=C/C(=O)/C=C/c2cc(OC)c(OCCO)c(OC)c2)cc(OC)c1OCCO` returned a GI50 of 0.5 µM.

`COc1cc(OC)c(OC)cc1/C=C/C(=O)/C=C/c1cc(OC)c(OC)c(OC)c1` came in with a concentration for 50% growth inhibition (GI50) of 3.3 µM.

`COc1cc(/C=C/C(=O)/C=C/c2cc(OC)c(OCCO)c(OC)c2)cc(OC)c1OC` had a GI50 of 1.7 µM.

For the compound `O=C(/C=C/c1cc(O)cc(O)c1)/C=C/c1cc(O)cc(O)c1`, halving of growth (GI50) required 1.5 µM.

As to `COc1ccc(CCC(O)CCc2ccc(OC)c(OC)c2)cc1OC`, the GI50 was more than 50 µM.
